Bioassay records as filed in PubChem BioAssay.
Most compounds without a hit are left out; they make up all but 1.6% or so of the library.
HNF4A DNA FP – change in binding of human HNF4A to DNA, primary screen, biochemical, fluorescence polarization, FITC-DNA. Hepatocyte nuclear factor 4-alpha (Homo sapiens), P41235. 1 h. activity change, % at 10 µM. hit rate 0.3% among 360,000. AID 1224865, 2016; in the data active = activity change above about 30%, passing the limit was not always enough
PKA-R1A activ – activators of PKA-R1A holoenzyme, primary screen, biochemical, fluorescence polarization, Cy5-IP20, bovine R1A, mouse PKAc | PKA-R1A dissociation; scaled: DMSO 0%, 113 µM cGMP 100% | activation, % at 11.4 µM | hit rate 0.083% among 340,000 | AID 504707, 2011;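 active = percent activation above the mean of all tested compounds plus 3 SD, cut at about 19% in these data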;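 also: higher means more PKAc released from R1A so a rise in polarization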
CSN deneddyl inh – inhibitors of CSN-mediated cullin deneddylation, primary screen, biochemical, fluorescence polarization, uHTS | COP9 signalosome complex subunit 5 (Homo sapiens), Q92905 | Purified CSN, SCF-Nedd8-OG deneddylation | inhibition, % at 12.5 µM | hit rate 0.38% among 360,000 | AID 651999, 2013;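 active = pattern-corrected inhibition above about 35%, with an unprinted fluorescence ratio check between 0.5 and 1.5, limit read from the data, passing the limit was not always enough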;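 also: 0% = enzyme with substrate and 100% = substrate without enzyme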
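Assay system: Purified human Csn5 enzyme expressed in HEK293T cells | Amount: Enzyme 0.24 nM | Measured by: Fluorescence polarization readout | Medium: Tris/NaCl/DTT buffer, pH 7.5 | Compound dosing: One concentration, 12.5 µM, 0.25% DMSO | Times: 90 min incubation of compound, enzyme and substrate at room temperature | Control set: no-enzyme wells high, enzyme-with-substrate wells low | Read-out: % inhibition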
TPT1 inh – Candida albicans TPT1 enzyme inhibitors, primary screen, biochemical, fluorescence polarization; recombinant caTPT1, FP RNA substrate dephosphorylation; inhibition, % at 5 µM; hit rate 0.81% among 300,000;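 active = inhibition above the mean of all tested compounds plus 3 SD, set per screening campaign, cut at about 24% in these data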;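 also: plate controls were DMSO alone for no effect and ferristatin control at 100 nM for full effect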
Rpn11 block – Rpn11 (PSMD14) deubiquitinase inhibitors, primary screen, biochemical, fluorescence polarization, uHTS; hit rate 0.59% among 360,000; calls only at 20 µM; 26S proteasome non-ATPase regulatory subunit 14 (Homo sapiens), O00487; human 26S proteasome, Ub4-pepOG fluorescence polarization; 20S core pre-blocked with epoxomicin; AID 588493, 2011;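 active = inhibition at 20 µM, scaled to each plate's controls, above about 33%, limit read from the data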
PKA-R2B activ – activators of PKA-R2B holoenzyme, primary screen, biochemical, fluorescence polarization, Cy5-IP20, human; cAMP-dependent protein kinase catalytic subunit beta (Homo sapiens) + cAMP-dependent …; PKA-R2B holoenzyme dissociation; R2B truncated from residue 108, S112A mutant; 0% DMSO only, 100% 113 µM cGMP; activation, % at 11.4 µM; hit rate 0.079% among 340,000;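 active = activation above a cutoff set at the mean over all compounds plus 3 SD, cut at about 18% in these data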;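 also: higher means more holoenzyme dissociation and a rise in polarization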
Rpn11 inh conf – Rpn11 (PSMD14) deubiquitinase inhibitors, confirmation, biochemical, fluorescence polarization, single concentration | shares compounds with Rpn11 block | purified human 26S proteasome, Ub4-pepOG fluorescence polarization; proteasome pretreated with epoxomicin | inhibition, % at 20 µM | hit rate 29% among 1,900
MMP-2 counter-1 – MMP-2 enzyme inhibition, confirmation, counter-screen for RPN11 inhibitor project, biochemical, fluorescence, single concentration | hit rate 4% among 1,900 | inhibition, % at 20 µM | shares compounds with Rpn11 block | AID 602330, 2012 | recombinant MMP-2, FRET peptide cleavage fluorescence;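 also: human MMP-2 activated beforehand with APMA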
Target sequence (P08253 whole entry, looked up): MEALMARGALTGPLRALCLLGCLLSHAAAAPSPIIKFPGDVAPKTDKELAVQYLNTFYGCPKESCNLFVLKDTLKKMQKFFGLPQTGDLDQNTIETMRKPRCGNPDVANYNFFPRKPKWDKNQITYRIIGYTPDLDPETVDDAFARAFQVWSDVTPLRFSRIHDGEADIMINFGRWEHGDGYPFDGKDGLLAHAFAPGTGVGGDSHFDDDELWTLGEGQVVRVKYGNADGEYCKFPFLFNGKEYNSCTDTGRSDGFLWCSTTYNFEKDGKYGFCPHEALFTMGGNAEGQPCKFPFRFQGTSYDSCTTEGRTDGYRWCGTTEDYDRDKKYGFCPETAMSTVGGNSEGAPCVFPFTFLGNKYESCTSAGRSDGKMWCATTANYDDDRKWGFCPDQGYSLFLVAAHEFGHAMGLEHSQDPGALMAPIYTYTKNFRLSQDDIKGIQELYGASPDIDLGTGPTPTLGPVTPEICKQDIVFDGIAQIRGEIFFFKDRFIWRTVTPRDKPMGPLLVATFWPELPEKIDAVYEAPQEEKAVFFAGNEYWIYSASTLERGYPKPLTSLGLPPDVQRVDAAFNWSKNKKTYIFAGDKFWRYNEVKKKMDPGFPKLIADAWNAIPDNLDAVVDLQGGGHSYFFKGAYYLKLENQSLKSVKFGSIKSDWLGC
Thrombin FP – bovine thrombin protease inhibition, confirmation, counter-screen for Rpn11 inhibitor project, biochemical, fluorescence polarization, single concentration; inhibition, % at 20 µM; hit rate 13% among 1,900; AID 602333, 2012; bovine thrombin cleavage of Ub4-pepOG; shares compounds with Rpn11 block;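 active = mean inhibition at least 40% at 20 µM, or signal 3 deviations below plate average, so some actives read negative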;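 also: plate controls were thrombin with DMSO for no effect and buffer wells lacking thrombin for full effect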
CSN5 deneddyl – Csn5 deneddylation inhibitors, confirmation, biochemical, fluorescence polarization, single concentration, SCF-Nedd8OG substrate; shares compounds with CSN deneddyl inh; Csn5 deneddylation of SCF-Nedd8OG, 90 min; inhibition, % at 16.6 µM; hit rate 62% among 540; AID 720654, 2013; in the data active = inhibition above about 50%;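 also: 0% = DMSO with enzyme and 100% = no enzyme wells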
MMP-2 counter-2 – MMP-2 protease inhibition counter-screen, confirmation, counter-screen for CSN deneddylation inhibitor project, biochemical, fluorescence, single concentration. shares compounds with CSN deneddyl inh. recombinant MMP-2, FRET substrate fluorescence, 60 min. inhibition, % at 16.6 µM. hit rate 33% among 540. AID 720655, 2013;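 active = corrected plate-normalized z-score of 5 or more, or -5 or less, or inhibition of 15% or more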;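 also: plate controls were DMSO wells with enzyme for no effect and buffer wells lacking MMP-2 for full effect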
Thrombin counter – blocks bovine thrombin in a CSN deneddylation counter-screen; hit rate 49% among 540; shares compounds with CSN deneddyl inh; bovine thrombin cleavage of Ub4-pepOG, fluorescence polarization; inhibition, % at 16.6 µM;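 active = inhibition at or above a set limit, with a fluorescence interference ratio between 0.5 and a set maximum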
An asterisk follows results filed as active. Rule as the data show it, unless noted: active = inhibition above about 40%; inactive = the rest.

Screening Cc1sc2nc3c4ccccc4c(NCc4ccco4)nn3c(=O)c2c1C returned HNF4A DNA FP -1, PKA-R1A activ -6, CSN deneddyl inh 64*, TPT1 inh 6, Rpn11 block active, PKA-R2B activ -13, Rpn11 inh conf 0, MMP-2 counter-1 -13, Thrombin FP -6, CSN5 deneddyl 102*, MMP-2 counter-2 7 and Thrombin counter 7.
For COc1cc(NS(=O)(=O)c2ccc(NC(=S)NC(=O)/C=C/c3ccco3)cc2)ncn1 the results were HNF4A DNA FP -42, PKA-R1A activ -1, CSN deneddyl inh 49*, Rpn11 block active, PKA-R2B activ -1, Rpn11 inh conf 78*, MMP-2 counter-1 24, Thrombin FP 47*, CSN5 deneddyl 61*, MMP-2 counter-2 23* and Thrombin counter 22*.
CC1=NS(=O)(=O)NC(C)(C)C1 was read as HNF4A DNA FP -1, PKA-R1A activ -12, CSN deneddyl inh 0, Rpn11 block inactive and PKA-R2B activ -9.
Screening C=CCn1c(N)c(C(=O)NCC2CCCO2)c2nc3ccccc3nc21 (stereo unspecified) returned HNF4A DNA FP 5, PKA-R1A activ 2, CSN deneddyl inh 36*, TPT1 inh 3, Rpn11 block active, PKA-R2B activ -5, Rpn11 inh conf -7, MMP-2 counter-1 -36, Thrombin FP -22, CSN5 deneddyl 101*, MMP-2 counter-2 1 and Thrombin counter 0.
`CCOc1ccc2nc(N3C(=O)C(O)=C(C(=O)c4ccco4)C3c3ccco3)sc2c1` (stereo unspecified) gave HNF4A DNA FP 0, PKA-R1A activ -14, CSN deneddyl inh 7, Rpn11 block inactive and PKA-R2B activ -2.
`C/C(=N/NC(=O)CN1CCN(S(=O)(=O)c2ccc(Br)cc2)CC1)c1ccco1` gave HNF4A DNA FP 2, PKA-R1A activ -7, CSN deneddyl inh -9, TPT1 inh 2, Rpn11 block inactive and PKA-R2B activ -4.
For O=C(O)CN1C(=O)/C(=C\c2ccc(OC(=O)c3ccco3)cc2)SC1=S the results were HNF4A DNA FP 73*, PKA-R1A activ 6, CSN deneddyl inh 54*, TPT1 inh 21, Rpn11 block active, PKA-R2B activ -5, Rpn11 inh conf 96*, MMP-2 counter-1 0, Thrombin FP 68*, CSN5 deneddyl 82*, MMP-2 counter-2 11 and Thrombin counter 68*.
Cc1ccc(C(=O)N/C(N)=N/c2nc3ccccc3o2)cc1 was read as HNF4A DNA FP 1, PKA-R1A activ 2, CSN deneddyl inh 1, TPT1 inh -1, Rpn11 block inactive and PKA-R2B activ -6.
For Cc1ccc(CNC(=O)CCc2nnc3ccc(N4CCC5(CC4)OCCO5)nn23)cc1 the results were HNF4A DNA FP 2, PKA-R1A activ -13, CSN deneddyl inh 1, TPT1 inh -1, Rpn11 block inactive and PKA-R2B activ -4.
Screening Cc1cc(NC(=O)C2CCN(S(=O)(=O)c3cnc[nH]3)CC2)ccc1Br returned HNF4A DNA FP -3, PKA-R1A activ 0, CSN deneddyl inh 2, TPT1 inh 3, Rpn11 block inactive and PKA-R2B activ -14.
Screening COc1ccc(C2=NN(c3ccccc3)C(=O)/C2=C\c2ccc(O)c(OC)c2)cc1 returned HNF4A DNA FP 6, PKA-R1A activ -8, CSN deneddyl inh 0, TPT1 inh 7, Rpn11 block inactive and PKA-R2B activ -11.
For COc1cc(N(C)C)ccc1C=c1c2ccccc2n2c1cc(-c1ccccc1)[n+]2C the results were HNF4A DNA FP 176, PKA-R1A activ -3, CSN deneddyl inh 71*, Rpn11 block active, PKA-R2B activ -3, Rpn11 inh conf 98*, MMP-2 counter-1 -84, Thrombin FP 82*, CSN5 deneddyl -15, MMP-2 counter-2 73* and Thrombin counter 57*.
Screening O=C(O)CN1C(=O)/C(=C\c2cc(Br)ccc2OCc2ccc(Cl)cc2Cl)SC1=S returned HNF4A DNA FP -22, PKA-R1A activ -3, CSN deneddyl inh 36*, TPT1 inh -3, Rpn11 block active, PKA-R2B activ 0, Rpn11 inh conf 13, MMP-2 counter-1 11, Thrombin FP 79*, CSN5 deneddyl 33, MMP-2 counter-2 2 and Thrombin counter 8.
